The text below walks through data of ChEMBL document CHEMBL1124219, “Inhibition of porcine pepsin by two substrate analogues containing statine. The effect of histidine at the P2 subsite on the inhibition of aspartic proteinases” (J Med Chem, 1988).

Assay [1] concerns the target T1, Cathepsin D (Bos taurus, UniProt P80209).
T1 sequence (P80209 whole entry): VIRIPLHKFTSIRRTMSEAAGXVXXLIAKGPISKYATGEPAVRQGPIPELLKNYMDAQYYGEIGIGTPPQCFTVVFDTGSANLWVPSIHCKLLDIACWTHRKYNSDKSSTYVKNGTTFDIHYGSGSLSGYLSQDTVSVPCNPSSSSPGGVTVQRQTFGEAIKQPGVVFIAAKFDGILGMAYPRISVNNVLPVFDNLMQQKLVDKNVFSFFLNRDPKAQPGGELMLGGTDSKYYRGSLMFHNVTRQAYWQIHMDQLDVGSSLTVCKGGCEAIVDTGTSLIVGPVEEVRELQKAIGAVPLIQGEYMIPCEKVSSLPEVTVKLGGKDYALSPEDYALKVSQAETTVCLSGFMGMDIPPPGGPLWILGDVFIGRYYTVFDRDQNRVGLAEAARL
As to the kind of experiment: Inhibition of bovine cathepsin D at pH 3.2.

In assay [2] the target is T2, Pepsin A (Homo sapiens, UniProt P0DJD9). As to the kind of experiment: Inhibition of human pepsin at pH 2.0.
T2 sequence (P0DJD9 whole entry): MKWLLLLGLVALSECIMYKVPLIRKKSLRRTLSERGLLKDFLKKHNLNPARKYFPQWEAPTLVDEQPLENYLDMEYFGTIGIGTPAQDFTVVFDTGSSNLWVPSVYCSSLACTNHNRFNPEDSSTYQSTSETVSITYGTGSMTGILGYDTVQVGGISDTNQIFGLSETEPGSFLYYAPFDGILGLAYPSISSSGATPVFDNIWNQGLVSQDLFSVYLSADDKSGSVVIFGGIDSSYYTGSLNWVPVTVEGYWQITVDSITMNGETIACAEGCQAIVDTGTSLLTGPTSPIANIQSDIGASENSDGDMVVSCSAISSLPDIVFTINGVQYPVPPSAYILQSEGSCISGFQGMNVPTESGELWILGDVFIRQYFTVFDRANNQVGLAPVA
The target in assay [3] is T1, Cathepsin D. As to the kind of experiment: Inhibition of bovine cathepsin D at pH 3.1.
Assay [4] deals with T2, Pepsin A. As to the kind of experiment: Inhibition of human pepsin at pH 3.1.
For assay [5], the target named is T3, Renin (Homo sapiens, UniProt P00797).
T3 sequence (P00797 whole entry): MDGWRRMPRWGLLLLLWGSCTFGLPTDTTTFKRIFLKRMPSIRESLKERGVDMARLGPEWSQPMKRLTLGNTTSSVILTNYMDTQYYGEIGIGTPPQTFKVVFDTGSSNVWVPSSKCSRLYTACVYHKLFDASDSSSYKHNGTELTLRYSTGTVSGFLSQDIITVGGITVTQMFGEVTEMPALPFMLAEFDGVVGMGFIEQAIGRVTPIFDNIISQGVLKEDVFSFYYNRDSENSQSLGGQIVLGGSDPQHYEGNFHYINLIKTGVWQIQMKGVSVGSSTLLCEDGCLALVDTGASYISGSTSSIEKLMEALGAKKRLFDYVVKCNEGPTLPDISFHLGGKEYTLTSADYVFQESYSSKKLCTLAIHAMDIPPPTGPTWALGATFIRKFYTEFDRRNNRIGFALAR
As to the kind of experiment: Inhibition of human renin at pH 6.0.

In assay [6] the target is T3, Renin. In words: Inhibition of human renin at pH 7.0.
The target of assay [7] is T4, Pepsin A (Sus scrofa, UniProt P00791). As to the kind of experiment: Inhibition of porcine pepsin at pH 2.0.
T4 sequence (P00791 whole entry): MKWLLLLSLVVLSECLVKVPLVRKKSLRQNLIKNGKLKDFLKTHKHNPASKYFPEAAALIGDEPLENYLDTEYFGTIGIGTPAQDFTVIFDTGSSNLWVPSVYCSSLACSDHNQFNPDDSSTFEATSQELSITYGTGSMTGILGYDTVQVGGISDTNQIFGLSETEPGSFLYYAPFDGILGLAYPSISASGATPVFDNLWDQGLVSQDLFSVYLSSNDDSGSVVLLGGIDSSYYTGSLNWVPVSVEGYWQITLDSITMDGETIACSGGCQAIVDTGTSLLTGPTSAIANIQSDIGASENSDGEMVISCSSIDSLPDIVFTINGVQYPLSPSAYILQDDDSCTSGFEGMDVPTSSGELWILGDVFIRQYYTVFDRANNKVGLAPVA
Assay [8] deals with T4, Pepsin A. As to the kind of experiment: Inhibition of porcine pepsin at pH 4.0. A digest of the protocol:
(§1)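 Hydrolysis was followed as the absorbance drop at 290 nm over the first 5–10% of reaction. Percent activity was plotted against inhibitor concentration to give IC50, and Ki = (IC50 − 0.5Et)/(1 + S/Km).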

Assay [9] deals with T3, Renin. In words: Inhibition of human renin at pH 7.4.
The target of assay [10] is T4, Pepsin A. In words: Inhibition of porcine pepsin at pH 1.9.
Assay [11] addresses T1, Cathepsin D. As to the kind of experiment: Inhibition of bovine cathepsin D at pH 3.3(no inhibition).
Assay [12] deals with T4, Pepsin A. As to the kind of experiment: Inhibition of porcine pepsin at pH 4. A digest of the protocol:
as §1

Assay [13] deals with T4, Pepsin A. In words: Inhibition of porcine pepsin at pH 4.0 (time-dependent inhibition, T1/2>30 s).

*1 amine or outer side, *2 acyl side, *3 side chain or, on linkers, in order; H or OH if unused. Where a SMILES comes first, the peptide text is derived from it. [ ]: non-standard residue; d: D form. The star is where a group is joined. ξ: configuration not given here. Sta(3ξ) = CC(C)C[C@H](N[*:1])C(O)CC(=O)[*:2]; X1 = CC(C)CC(N[*:1])C(O)CC(C(=O)[*:2])C(C)C; Sta = CC(C)C[C@H](N)[C@@H](O)CC(=O)O; NMeH = CN[C@@H](Cc1c[nH]cn1)C(=O)O; NHCH2(2-pyridyl) = c1ccc(CN*)nc1; Isobutyryl = CC(C)C(=O)*; Boc = CC(C)(C)OC(=O)* Some results are limits rather than exact numbers.

Consider `CC[C@H](C)[C@H](NC(=O)C(F)(F)C(=O)[C@H](CC(C)C)NC(=O)[C@H](Cc1c[nH]cn1)NC(=O)[C@H](Cc1ccccc1)NC(=O)OC(C)(C)C)C(=O)NCc1ccccn1`, for which the IC50 in assay [1] was found to be 1700 nM; in assay [2], 42000 nM; in assay [3], 40000 nM; in [4] it was 60000 nM.

As for `CC[C@H](C)[C@H](NC(=O)C(F)(F)C(=O)C(CC(C)C)NC(=O)[C@H](Cc1c[nH]cn1)NC(=O)[C@H](Cc1ccccc1)NC(=O)OC(C)(C)C)C(=O)NCc1ccccn1` (stereo not given in full), the half-maximal inhibitory concentration (IC50) worked out at 1.4 nM in [5] and 10 nM in [6].

In the case of `COC(=O)CC(O)[C@H](CC(C)C)NC(=O)[C@H](C)NC(=O)CC(O)[C@H](CC(C)C)NC(=O)[C@@H](NC(=O)[C@H](Cc1ccccc1)NC(=O)OCc1ccccc1)C(C)C` (stereo not given in full), the half-maximal inhibitory concentration (IC50) in assay [7] came to 60 nM.

With `COC(=O)CC(O)[C@H](CC(C)C)NC(=O)[C@H](C)NC(=O)CC(O)[C@H](CC(C)C)NC(=O)[C@H](Cc1ccccc1)NC(=O)[C@H](Cc1ccccc1)NC(=O)OC(C)(C)C` (stereo not given in full), the half-inhibitory concentration (IC50) stood at 3.5 nM in assay [5] and 14 nM in assay [7].

On to `COC(=O)CC(O)[C@H](CC(C)C)NC(=O)[C@H](C)NC(=O)CC(O)[C@H](CC(C)C)NC(=O)[C@H](Cc1c[nH]cn1)NC(=O)[C@H](Cc1c[nH]c2ccccc12)NC(=O)OC(C)(C)C` (stereo not given in full), for which the values for the half-maximal inhibitory concentration (IC50) in assay [5] and in assay [7] were 5.5 nM and 850 nM, respectively.

Take `COC(=O)[C@H](Cc1ccccc1)NC(=O)[C@H](CC(C)C)NC(=O)CC(O)[C@H](CC(C)C)NC(=O)CCCNC(=O)[C@H](Cc1ccccc1)NC(=O)[C@@H]1CCCN1C(=O)CCCN` (stereo not given in full): the Ki was under 1 nM in assay [8] and 9 nM in [9].

For the compound `COC(=O)[C@H](Cc1ccccc1)NC(=O)[C@H](CC(C)C)NC(=O)CC(O)[C@H](CC(C)C)NC(=O)[C@H](Cc1c[nH]cn1)NC(=O)COC(=O)C(C)(C)C` (stereo not given in full), the results for the Ki in [8] and in assay [9] were 67 nM and 1100 nM, respectively.

With `COC(=O)[C@H](Cc1ccccc1)NC(=O)[C@H](CC(C)C)NC(=O)CC(O)[C@H](CC(C)C)NC(=O)[C@H](CC(C)C)NC(=O)COC(=O)C(C)(C)C` (stereo not given in full), the Ki in assay [8] was 12 nM; in assay [9] it was 1700 nM.

On to `CC(C)CC(NC(=O)CCc1ccccc1)SCC(O)C(CC1CCCCC1)NC(=O)[C@H](Cc1cnc[nH]1)NC(=O)[C@H](Cc1ccccc1)NC(=O)OC(C)(C)C` (stereo not given in full), for which the IC50 in assay [10] was over 100000 nM; in [5] it was 7 nM; in assay [3], over 100000 nM.

As to `CC[C@H](C)[C@H](NC(=O)[C@@H](NC[C@H](CC(C)C)NC(=O)[C@H](Cc1c[nH]cn1)NC(=O)[C@H](Cc1ccccc1)NC(=O)[C@@H]1CCCN1C(=O)[C@H](Cc1c[nH]cn1)NC(=O)[C@@H]1CCCN1)C(C)C)C(=O)N[C@@H](Cc1c[nH]cn1)C(=O)N[C@@H](CCCCN)C(=O)O`, the half-inhibitory concentration (IC50) was over 700000 nM in [11] and 10 nM in assay [6].

Take `CC[C@H](C)[C@H](NC(=O)C(CC(O)C(CC(C)C)NC(=O)[C@H](Cc1c[nH]cn1)N(C)C(=O)[C@H](Cc1ccccc1)NC(=O)[C@@H]1CCCN1C(=O)OC(C)(C)C)C(C)C)C(=O)NCc1ccccn1` (stereo not given in full) (Boc-PF[NMeH][X1]I-{NHCH2(2-pyridyl)}): the IC50 turned out to be 6300 nM in assay [1], 0.26 nM in assay [5] and 6800 nM in assay [7].

As to `COC(=O)[C@H](Cc1ccccc1)NC(=O)[C@H](C)NC(=O)C[C@H](O)[C@H](CC(C)C)NC(=O)[C@H](Cc1c[nH]cn1)NC(=O)CNC(=O)[C@@H](N)Cc1ccccc1` (H-FGH[Sta]AF-OMe), the Ki in assay [12] amounted to 150 nM.

In assay [13], `COC(=O)[C@H](Cc1ccccc1)NC(=O)[C@H](C)NC(=O)C[C@H](O)[C@H](CC(C)C)NC(=O)[C@@H](NC(=O)CNC(=O)[C@@H](N)Cc1ccccc1)C(C)C` (H-FGV[Sta]AF-OMe) yielded a Ki of under 1 nM.

In the case of `CC(C)C[C@H](NC(=O)CC(O)[C@H](CC(C)C)NC(=O)[C@H](Cc1c[nH]cn1)NC(=O)[C@H](Cc1ccccc1)NC(=O)[C@@H]1CCCN1C(=O)[C@@H](N)Cc1c[nH]cn1)C(=O)N[C@@H](Cc1ccccc1)C(N)=O` (stereo not given in full) (H-HPFH[Sta(3ξ)]LF-NH2), the Ki was determined as 34 nM in [8] and 8 nM in [9].

As to `CC(C)C[C@H](NC(=O)CC(O)[C@H](CC(C)C)NC(=O)[C@H](C)NC(=O)[C@H](Cc1ccccc1)NC(=O)[C@@H]1CCCN1C(=O)[C@H](Cc1c[nH]cn1)NC(=O)C(C)C)C(=O)N[C@@H](Cc1ccccc1)C(N)=O` (stereo not given in full) (Isobutyryl-HPFA[Sta(3ξ)]LF-NH2), the Ki in assay [8] is 4 nM; in [9] it was 99 nM.

On to `CC(C)C[C@H](NC(=O)CC(O)[C@H](CC(C)C)NC(=O)[C@H](Cc1c[nH]cn1)NC(=O)[C@H](Cc1ccccc1)NC(=O)[C@@H]1CCCN1C(=O)[C@H](Cc1c[nH]cn1)NC(=O)C(C)C)C(=O)N[C@@H](Cc1ccccc1)C(N)=O` (stereo not given in full) (Isobutyryl-HPFH[Sta(3ξ)]LF-NH2), for which the Ki in [8] was determined as 23 nM; in assay [9] it was 16 nM.

For `COC(=O)CC(O)[C@H](CC(C)C)NC(=O)[C@H](C)NC(=O)CC(O)[C@H](CC(C)C)NC(=O)[C@H](Cc1cnc[nH]1)NC(=O)[C@H](Cc1ccccc1)NC(=O)OC(C)(C)C` (stereo in doubt; 15), the IC50 in assay [7] was 1300 nM. In other words, the single-digit micromolar range.

For `COC(=O)CC(O)[C@H](CC(C)C)NC(=O)[C@H](C)NC(=O)CC(O)[C@H](CC(C)C)NC(=O)[C@H](Cc1cnc[nH]1)NC(=O)[C@H](Cc1ccccc1)NC(=O)OC(C)(C)C` (stereo in doubt; 17), the concentration for half-maximal inhibition (IC50) in [7] was 1300 nM.
